Test results taken from PubChem BioAssay AID686939 (The Scripps Research Institute Molecular Screening Center, 2013).
About 1,400 (40%) of roughly 3,500 compounds were called active. So high a share suggests a set chosen from earlier hits. The list is a sample of the results. Values without a mark were called inactive.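 The calls were made as follows: active = activation above the solvent-only control well mean plus 3 SD, averaged across control plates (cut at about 5.2% in these data); inactive = the rest.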

Experiment: nonselective transcriptional activators, VP16 reporter – cell-based, pG5luc, luminescence, high throughput, counter-screen for SMARCA2 (BRM) activator project (AID 686939)
Settings: HEK293 GAL4-VP16 pG5luc reporter, luciferase luminescence; at 9.1 µM; stronger effect = higher value; scaled: DMSO wells 0%, SAHA wells 100%
Procedure, shortened: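 Assay system – HEK293 GAL4-VP16 luciferase reporter cells · Input – 2,500 cells per well · Detection – One-Glo luciferase luminescence · Control set – DMSO wells as low control, SAHA wells as high control · Measure – percent activation scaled between DMSO (0%) and SAHA (100%) control medians · Times – 24 h compound treatment at 37 °C, 15 min detection incubation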

SMILES | activation
CC(C)(C)C(=O)CSc1nc2ccccc2o1 | 5.87% (active)
CC(=O)Oc1ccc(C(=O)Nc2nccs2)cc1 | 5%
Cc1ccccc1C#CC1=CC(=O)CC(C)(C)C1 | 1.83%
COc1ccc2ccccc2c1CNCc1ccccn1 | 4.06%
CCCOc1ccc(-c2nc(N)n[nH]2)cc1 | 6.36% (active)
O=C(Nc1cc(=O)[nH]c2ncnn12)c1ccccc1Cl | 0.46%
Cc1ccc(NC(=O)c2cc3ccccc3o2)cc1 | 4.91%
CC(C)C[C@H]1CNC(=O)C(=O)N1C[C@H]1CCCN1C[C@H](Cc1ccc(O)cc1)N1C[C@H](CC(C)C)N(CC2CCCCCC2)C(=O)C1=O | 0.47%
COc1ccc(Cn2c(C)c(C)c(C#N)c2NC(=O)Nc2ccc(F)cc2)cc1 | -0.19%
Cc1ccc(-c2nc3ccc(Br)cn3c2Cc2ccccc2C(F)(F)F)cc1 | 7.09% (active)
Cc1ccsc1C(=O)N/N=C/c1ccc([N+](=O)[O-])cc1 | 14.2% (active)
FC(F)(F)c1cccc(-c2nc3ccccc3n2C(c2ccccc2)c2nc3ccccc3[nH]2)c1 (stereo not drawn) | 4.89%
CC1CCCCC1NC(=O)CN1CCC(O)(c2ccc3c(c2)OCO3)CC1 (stereo not drawn) | 4.35%
COC(=O)c1ccc(NCc2cc(O)ccc2O)cc1 | 5.14% (active)
Cc1ccnc(NC(=O)C2CCN(S(=O)(=O)c3c(C)c(C)cc(C)c3C)CC2)c1 | 1.57%
Cn1cccc1/C=N/NC(=O)c1ccc(OC(F)(F)C(F)F)cc1 | 3.99%
c1ccc2cc3c(NCCN4CCOCC4)ccnc3cc2c1 | 0.84%
N#Cc1ccccc1NC(=O)c1cccc(COc2ccc(Cl)cc2Cl)c1 | 21.9% (active)
CC(=O)Nc1ccc(Nc2c3ccccc3nc3ccccc23)cc1 | 1.5%
O=C1Cc2cc(S(=O)(=O)Nc3cccc(F)c3)ccc2N1 | 1.09%
CN1CCN(CCCNC(=O)c2ccc(/C=C3\Oc4ccccc4N(Cc4ccc(Cl)cc4)C3=O)cc2)CC1 | 2.16%
COc1cccc(C(=O)Nc2cc3c(cc2Br)OCCCO3)c1 | 9.44% (active)
CCNC(=S)N1CCN(c2ncccn2)CC1 | -0.27%
CCC(=O)Nc1ccc2nn(-c3ccc(F)cc3)nc2c1 | 7.66% (active)
O=C(Nc1ccc(NC(=O)c2cccs2)cn1)c1ccco1 | 11.6% (active)
O=C(CCCCCn1c(=S)[nH]c2ccsc2c1=O)NC1CCCCC1 | -0.19%

SMILES | activation
Cn1cc(/C=C/C(=O)N2CCCC(C(=O)c3ccc(C(F)(F)F)cc3)C2)cn1 (stereo not drawn) | 0.52%
COc1ccc(OCCCC(=O)NCCc2ccccc2)cc1 | 1.27%
COc1ccc(N=C(C)c2sc3ccccc3c2O)cc1 | 6.57% (active)
COc1ccc(-c2cc(-c3ccc(N)cc3)nc(N)c2C#N)cc1OC | 3.72%
Cc1ccc(NC(=O)c2cnc(SCC(=O)NCC3CCCO3)n(C)c2=O)cc1 (stereo not drawn) | 3.55%
Cc1cc(-n2cnc(-c3cn(C)nc3C)n2)no1 | 2.79%
Cc1ccnc(Nc2nc3ccccc3s2)n1 | 3.74%
O=C(OCC(=O)c1cccs1)C1=COCCO1 | 7.73% (active)
O=C(Nc1nnc(CCc2ccccc2)s1)C1CCCO1 (stereo not drawn) | 0.86%
CCOC(=O)c1c(C)[nH]c(C2=NNC(=NC(C)COC)SC2)c1C (stereo not drawn) | 8.27% (active)
COC(=O)c1sc(-c2ccc(C(C)(C)C)cc2)cc1NC(=O)/C=C/C(=O)O | 4.46%
Fc1ccc(CNc2nc3ccccc3n3nnnc23)cc1 | 2.47%
COC(=O)C1C(=O)c2c([nH]c(C(=O)OCCSC)c2C)CC1C (stereo not drawn) | 11.8% (active)
Cc1ccc(-n2c(SCC(=O)N3CCC(C(=O)O)CC3)nc3ccccc3c2=O)cc1C | 4.53%
Cc1ccc(F)c(NC(=O)CCc2ccccc2)c1 | 5.92% (active)
CC(C)Cc1nnc(NC(=O)CCNC(=O)c2ccccc2Cl)s1 | -0.47%
C/C(CC(=O)NC(C)(C)C)=N\NC(=O)c1ccco1 | 1.25%
CCC(C)N(C)C1CCN(C(=S)Nc2ccc(OC)cc2)CC1 (stereo not drawn) | 1.62%
O=C(CSc1nc2ccccc2[nH]1)c1cccs1 | 13.1% (active)
CC(C)CCNC(=O)c1ccc2c(Cl)c3c(nc2c1)CCC3 | 9.88% (active)
CCC1CCC/C1=N\NC(=O)c1ccc(Cl)cc1 (stereo not drawn) | 0.4%
O=c1c2c(nc3n1CCCCC3)sc1c(O)cccc12 | 6.75% (active)
O=C(c1cccs1)C1C(c2ccc(Br)cc2)NC(=S)NC1(O)C(F)(F)F (stereo not drawn) | 2.08%
O=C(CCCc1ccccc1)NCc1ccccc1 | 2.83%
CCCn1c(=O)c2ccccc2n2c(SCC(=O)/C(C#N)=C(\C)N)nnc12 | -0.93%
O=C(NCC1CCCO1)c1cc2c(s1)CCCC2 (stereo not drawn) | 10.9% (active)

SMILES | activation
Cc1nnc(NC(=O)Cn2c(=O)sc3ccccc32)s1 | 0.78%
O=C(O)c1ccc(COc2c(F)c(F)cc(F)c2F)o1 | -0.39%
Cc1noc(C)c1S(=O)(=O)N(C)C[C@H]1Oc2c(NC(=O)Nc3ccc4c(c3)OCO4)cccc2C(=O)N([C@H](C)CO)C[C@@H]1C | 0.03%
O=C(c1cc(-c2ccc(O)cc2)on1)N1CCOCC1 | 6.96% (active)
CC(C)(C)NC(=O)C(CCc1ccccc1)n1c(=O)c(-c2ccccc2)nc2ccccc21 (stereo not drawn) | 0.34%
O=C(Cn1ncc(N2CCCC2)c(Br)c1=O)c1ccc(Cl)cc1 | 5.53% (active)
Cc1cc(C)nc(Nc2n[nH]c(-c3ccccc3N)n2)n1 | 12.3% (active)
CCOC(=O)C(C)n1cnc2c(nnn2-c2cccc(OC)c2)c1=O (stereo not drawn) | 4.04%
COCC1CCN(C(=O)C2CCC(=O)N(Cc3cccc(C(F)(F)F)c3)C2)CC1 (stereo not drawn) | 1.34%
COc1cc(CN2CCC(C(N)=O)CC2)ccc1OCc1ccccc1 | 8.4% (active)
CC1(C)CC(=O)C=C(NCCCNC2CCCCC2)C1 | -0.02%
CC(=O)c1ccc(NC(=O)c2sc3nc4n(c(=O)c3c2C)CCCCC4)cc1 | 9.18% (active)
CC(=O)c1sc(N/N=C\c2ccc(C)cc2)nc1C | 6.19% (active)
COc1ccc(-c2csc(Cc3nc(O)cs3)n2)cc1 | 19.6% (active)
CCCn1nc(C(=O)Nc2ccc3nc(C)sc3c2)c2ccccc2c1=O | -0.78%
COc1ccc(C(=O)NC2=NCCS2)c(OC)c1 | 12.2% (active)
CN(C)CCNC(=O)c1ccc(Cl)c2cc3ccccc3nc12 | 10.7% (active)
COc1cccc(OCCOc2cccc(/C=N/n3cnnc3)c2)c1 | 6.43% (active)
Cc1cc(C(=O)NNC(=S)Nc2ccccc2C)cs1 | 8.68% (active)
CN(C)C(=S)N=c1ssc(=S)n1Cc1ccco1 | 11.9% (active)
Cc1nc(-c2nnc(SCC(=O)Nc3cc(C(F)(F)F)cc(C(F)(F)F)c3)n2C)cs1 | -1.04%
Cc1cc(O)c(NC(=O)c2ccc(C)c([N+](=O)[O-])c2)cc1C | 7.82% (active)
COc1ccc(/C=C/C(=O)Nc2ccc(C34CC5CC(CC(O)(C5)C3)C4)cc2)cc1OC | 16.6% (active)
CC1CCCCN1C(=S)NCc1ccccc1 (stereo not drawn) | -0.22%
C=C1C(=O)[C@]23C[C@H]1CCC2[C@@]1(C)C(C[C@@H]3O)[C@](C)(C(=O)O)CC[C@@H]1O (stereo partly drawn) | 1.65%
CCc1c(C)c2ccc(OC3CCCCC3=O)cc2oc1=O (stereo not drawn) | 2.57%

SMILES | activation
Cc1cc(C)n2nc(CNS(=O)(=O)c3c(F)c(F)c(F)c(F)c3F)nc2n1 | 1.55%
COc1ccc(NC(=O)c2sccc2SCC#N)cc1 | 2.71%
COc1cc(/C=N/NC(=O)c2ccccc2)ccc1OS(=O)(=O)c1ccccc1 | 0.14%
Cc1ccc(N/C=C/C(=O)c2ccccc2)cc1C | 6.49% (active)
Cc1cc(C)c2nc3nc(C)cc(C)c3c(N)c2c1 | 3.96%
Fc1ccc(/C=N/Nc2nc(-c3cccnc3)nc3ccccc23)cc1 | 8.57% (active)
CC(C)c1ccc(NC(=S)NC2CC3C=CC2C3)cc1 (stereo not drawn) | 8.15% (active)
COc1ccc(C(=O)N/N=c2\oc3ccccc3cc2C(N)=O)cc1 | 2.08%
COc1cccc(C(=O)Nc2nc3ccc(S(C)(=O)=O)cc3s2)c1 | 5.21% (active)
CCc1ccc[n+](-c2nc([O-])sc2C=O)c1 | 0.22%
CN(C)CCNC(=O)c1cccc(-c2cnc3c(NC=O)cc(-c4cccc(C(F)(F)F)c4)cn23)c1 | 1.42%
COC(=O)c1ccc(/C=C2/C(=O)Oc3ccccc32)cc1 | -0.16%
O=C(Nc1ccc2c(c1)CCC2)c1ccc(Br)s1 | 5.57% (active)
Cc1cc2oc3ccc(NCCC4CCCN4C)cc3c(=O)c2cc1C (stereo not drawn) | 6.3% (active)
CCOc1cccc2c1OC1(CCCCC1)N1N=C(c3cccnc3)CC21 (stereo not drawn) | 0.45%
CCOc1cc(NC(=S)NCCCOC)c(OCC)cc1NC(=O)c1ccco1 | -0.82%
Cc1n[nH]c(=O)nc1N/N=C/c1cccs1 | 2.94%
COc1ccc(/C=N/NC(=O)c2cc(-c3cccc(C)c3)nc3ccccc23)cc1O | 7.74% (active)
Cc1c(NC(=O)CSc2cccc3cccnc23)c(=O)n(-c2ccccc2)n1C | -2.03%
Cc1ccsc1-c1nc(CSCC(=O)NCCN2CCCC2)c(C)o1 | 0.41%
CCCSC(=S)NC1CCS(=O)(=O)C1 (stereo not drawn) | -1.45%
CC(=O)c1sc(NC(=O)c2ccc(C)cc2)nc1C | 8.83% (active)
Cc1cc(=O)[nH]c(N/N=C/c2ccc3c(c2)OCCO3)n1 | 3.2%
CCc1ccc(NC2Nc3cc(C)nn3S2)cc1 (stereo not drawn) | 6.27% (active)
Cc1ccc(C(=O)NNC(=O)c2cccs2)cc1 | 6.36% (active)
